Experimental data collected from several papers.
Compare with care: the assays were run in different laboratories.
Target: Mitogen-activated protein kinase kinase kinase kinase 2 (MAP4K2, Homo sapiens, UniProt Q12851)
Residues used in one study (Q12851 1-820): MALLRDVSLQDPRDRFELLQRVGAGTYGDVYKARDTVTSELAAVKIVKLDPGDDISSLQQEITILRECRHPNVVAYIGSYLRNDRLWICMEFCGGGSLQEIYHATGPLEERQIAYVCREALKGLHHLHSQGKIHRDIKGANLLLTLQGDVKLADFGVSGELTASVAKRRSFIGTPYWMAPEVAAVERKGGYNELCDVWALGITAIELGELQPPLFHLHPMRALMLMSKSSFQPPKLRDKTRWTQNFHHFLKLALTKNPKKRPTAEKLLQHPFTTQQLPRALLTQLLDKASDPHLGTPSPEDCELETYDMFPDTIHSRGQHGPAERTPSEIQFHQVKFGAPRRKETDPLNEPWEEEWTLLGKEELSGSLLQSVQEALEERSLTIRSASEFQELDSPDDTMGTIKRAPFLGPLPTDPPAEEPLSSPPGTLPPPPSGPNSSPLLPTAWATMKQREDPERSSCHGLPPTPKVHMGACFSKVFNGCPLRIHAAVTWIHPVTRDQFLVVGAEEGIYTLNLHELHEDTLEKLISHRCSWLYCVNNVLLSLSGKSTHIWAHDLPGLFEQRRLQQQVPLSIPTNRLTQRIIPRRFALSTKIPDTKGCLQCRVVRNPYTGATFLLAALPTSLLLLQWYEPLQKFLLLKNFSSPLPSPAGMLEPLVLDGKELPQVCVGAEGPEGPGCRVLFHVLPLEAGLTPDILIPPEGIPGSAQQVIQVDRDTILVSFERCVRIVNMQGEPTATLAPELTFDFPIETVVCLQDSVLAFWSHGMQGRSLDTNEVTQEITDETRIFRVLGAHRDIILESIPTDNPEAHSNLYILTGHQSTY

c1ccc(N2CCN(Cc3nc4ccccc4[nH]3)CC2)nc1  remaining binding (binding, competition with immobilised ligand; 1 µM): 100%
CNC(=O)c1cc(Oc2ccc(NC(=O)Nc3ccc(Cl)c(C(F)(F)F)c3)cc2)ccn1  inhibition (enzyme activity, inhibitor; 10 µM): 46%
O=c1nc(-c2ccccn2)sc2ccccc12  remaining binding (binding, competition with immobilised ligand; 1 µM): 100%
CN1CCN(C(=O)c2ccc3cc(CCNc4ccnc5ccc(C#N)cc45)ccc3c2)CC1  inhibition (binding, competition with immobilised ligand; 2 µM): > 35%
CN1CC(Oc2cnc(C#N)cc2-c2ccn3nc(NC(=O)C4CC4)cc3c2)C1  inhibition (enzyme activity, inhibitor; 1 µM): 2%
C[C@H](c1ccnc(Nc2nc3ccc(-c4cc(N(C)C)ncn4)cc3[nH]2)c1)N1CCN(C(=O)CC(F)(F)F)CC1  remaining binding (cell-free assay, competition with immobilised ligand; 0.1 µM): 100%
CC(C)(C)c1nc(-c2cccc(NS(=O)(=O)c3c(F)cccc3F)c2F)c(-c2ccnc(N)n2)s1  remaining activity (enzyme activity, inhibitor, radiometric; 1 µM): 115%
FC(F)c1nc2ccccc2n1-c1nc(N2CCOCC2)nc(N2CCOCC2)n1  remaining activity (enzyme activity, inhibitor; 10 µM): 104%
Cc1sc(C(=O)NC2COC2)cc1-n1cc(NC(=O)Nc2c(F)cccc2Cl)cn1  remaining activity (enzyme activity, inhibitor; 10 µM): 90.2%
Cc1nc(N2CC[C@@H](O)C2)ncc1-c1cc(C(F)(F)F)cc2[nH]ncc12  remaining binding (binding, competition with immobilised ligand; 1 µM): 76%
Cc1ccc(Nc2nccc(N(C)c3ccc4c(C)n(C)nc4c3)n2)cc1S(N)(=O)=O  inhibition (enzyme activity, inhibitor; 0.3 µM): 16%
CCCOc1ccc(OC)c(F)c1C(=O)c1ccc(C(=O)N[C@@H]2CNC[C@H]2NC(=O)c2ccc3[nH]ncc3c2)cc1  remaining activity (enzyme activity, inhibitor; 10 µM): 61%
FC(F)(F)Oc1cccc(-c2cnc3ccc(-c4ccncc4)nn23)c1  activity vs control (enzyme activity, inhibitor, radiometric; 5 µM): 33%
COc1cc(Nc2cnc(C#N)c(O[C@H](C)CN(C)C)n2)ncc1-c1cnn(C)c1  remaining activity (enzyme activity, inhibitor, radiometric; 1 µM): 102%
O=C(O)[C@H]1[C@H](Cn2nnc3ccccc3c2=O)CC[C@@H]1C(=O)c1ccc(OCCC2CCOCC2)cc1  remaining binding (cell-free assay, competition with immobilised ligand; 1 µM): 100%
Oc1cccc(-c2nc(N3CCOCC3)c3oc4ncccc4c3n2)c1  remaining activity (enzyme activity, inhibitor; 10 µM): 91%
CC(C)(O)[C@H]1CC[C@H](Nc2ccc3ncc(-c4cccc(C(F)(F)F)c4)n3n2)CC1  remaining activity (enzyme activity, inhibitor; 1 µM): 94.6%
O=C1NC(=O)c2cc(Nc3ccc(F)cc3)c(Nc3ccc(F)cc3)cc21  remaining signal (cell-free assay; 0.5 µM): 98.2%
CCN(CC)CCNC(=O)c1c(C)[nH]c(/C=C2\C(=O)Nc3ccc(F)cc32)c1C  inhibition (enzyme activity, inhibitor; 10 µM): 92%
CCc1ccccc1C(=O)Nc1n[nH]c2c(C)c(F)c(C3C(C#N)=C(C)N(C)C(C)=C3C#N)cc12  remaining binding (cell-free assay, competition with immobilised ligand; 1 µM): 100%
Cc1ccc(NC(=O)c2ccc(C)c(C(F)(F)F)c2)cc1C#Cc1nn(C2CCC(O)CC2)c2ncnc(N)c12 (centres unmarked)  remaining signal (cell-free assay; 10 µM): 49%
N#CCCc1ccc2c(c1)-c1[nH]c3ccc([N+](=O)[O-])cc3c1CC(=O)N2  remaining signal (cell-free assay; 0.5 µM): 14%
COc1cc(Cl)c(C(=O)N[C@@H](CN[C@H]2CC[C@@H](N)CC2)Cc2ccc(C#N)cc2)cc1-c1ccc(CN[C@H](C)c2ccc(C)cc2)o1  remaining activity (enzyme activity, inhibitor; 1 µM): 94%
COc1cc(Nc2c(C#N)cnc3cc(OCCCN4CCN(C)CC4)c(OC)cc23)c(Cl)cc1Cl  remaining signal (cell-free assay; 0.5 µM): 3.16%
CC(C)(O)c1cncc(-c2nc3ccc(F)cc3n2C2CC2)c1  remaining binding (cell-free assay, competition with immobilised ligand; 1 µM): 98%
COc1cc2ncnc(Nc3ccc(Oc4ccccc4)cc3C)c2cc1OC  inhibition (enzyme activity, inhibitor; 1 µM): 2%
